Measured values: ChEMBL document CHEMBL4184236, “Design, synthesis and biological evaluation of matrine derivatives as potential anticancer agents” (Bioorg Med Chem Lett, 2018)

Assays:
[1] = system: CNE-2; experiment: Induction of cell cycle arrest in human CNE2 cells assessed as accumulation at G0-G1 phase at 5 uM incubated for 24 hrs by propidium iodide staining based flow cytometry (reference value: 69.3%); assay type: functional
[2] = system: SMMC-7721; experiment: Induction of apoptosis in human SMMC7721 cells assessed as late apoptotic cells level at 5 uM incubated for 24 hrs by Annexin V-FITC/PI dual staining based flow cytometry (reference value: 0.88%); assay type: functional
In short: (§1)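 CNE2 and SMMC-7721 cells were treated for 24 h at 0, 5, 10 or 30 µM, or at 0, 10, 20 or 50 µM depending on compound. Cells were stained with Annexin V-FITC/propidium iodide and quantified by flow cytometry. Apoptotic cells were counted as AV+/PI− (lower right) plus AV+/PI+ (upper right) quadrants.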

[3] = system: SMMC-7721; experiment: Induction of cell cycle arrest in human SMMC7721 cells assessed as accumulation at S phase at 10 uM incubated for 24 hrs by propidium iodide staining based flow cytometry (reference value: 17.2%); assay type: functional
[4] = system: SMMC-7721; experiment: Induction of apoptosis in human SMMC7721 cells assessed as viable cells level at 5 uM incubated for 24 hrs by Annexin V-FITC/PI dual staining based flow cytometry (reference value: 95.3%); assay type: functional; in short: as §1
[5] = system: CNE-2; experiment: Induction of cell cycle arrest in human CNE2 cells assessed as accumulation at G0-G1 phase at 10 uM incubated for 24 hrs by propidium iodide staining based flow cytometry (reference value: 69.3%); assay type: functional
[6] = system: CNE-2; experiment: Induction of cell cycle arrest in human CNE2 cells assessed as accumulation at S phase at 30 uM incubated for 24 hrs by propidium iodide staining based flow cytometry (reference value: 10.3%); assay type: functional
[7] = system: SMMC-7721; experiment: Induction of cell cycle arrest in human SMMC7721 cells assessed as accumulation at subG1 phase at 10 uM incubated for 24 hrs by propidium iodide staining based flow cytometry (reference value: 0.33%); assay type: functional
[8] = system: A549; experiment: Anticancer activity against human A549 cells assessed as reduction in cell viability incubated for 48 hrs MTT assay; assay type: functional, cell-based; details: A549, 48 h
In short: (§2)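 MTT assay on human hepatocarcinoma SMMC-7721, lung carcinoma A549 and nasopharyngeal carcinoma CNE2 cells, with matrine as comparator and cisplatin as positive control. IC50 is the concentration that lowers optical density of treated cells by 50% versus untreated cells, given as the mean ± SD of three experiments.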

[9] = system: CNE-2; experiment: Induction of cell cycle arrest in human CNE2 cells assessed as accumulation at G2/M phase at 10 uM incubated for 24 hrs by propidium iodide staining based flow cytometry (reference value: 19.8%); assay type: functional
[10] = system: SMMC-7721; experiment: Induction of cell cycle arrest in human SMMC7721 cells assessed as accumulation at G2/M phase incubated for 24 hrs by propidium iodide staining based flow cytometry; assay type: functional
[11] = system: CNE-2; experiment: Induction of apoptosis in human CNE2 cells assessed as late apoptotic cells level at 30 uM incubated for 24 hrs by Annexin V-FITC/PI dual staining based flow cytometry (reference value: 1.37%); assay type: functional; in short: as §1
[12] = system: SMMC-7721; experiment: Induction of apoptosis in human SMMC7721 cells incubated for 24 hrs by Annexin V-FITC/PI dual staining based flow cytometry; assay type: functional, cell-based; in short: as §1
[13] = system: CNE-2; experiment: Induction of apoptosis in human CNE2 cells assessed as necrotic cells level at 30 uM incubated for 24 hrs by Annexin V-FITC/PI dual staining based flow cytometry (reference value: 3.43%); assay type: functional; in short: as §1
[14] = system: SMMC-7721; experiment: Induction of cell cycle arrest in human SMMC7721 cells assessed as accumulation at G2/M phase at 5 uM incubated for 24 hrs by propidium iodide staining based flow cytometry (reference value: 18.4%); assay type: functional
[15] = system: CNE-2; experiment: Induction of apoptosis in human CNE2 cells incubated for 24 hrs by Annexin V-FITC/PI dual staining based flow cytometry; assay type: functional, cell-based; in short: as §1
[16] = system: SMMC-7721; experiment: Anticancer activity against human SMMC7721 cells assessed as reduction in cell viability incubated for 48 hrs MTT assay; assay type: functional, cell-based; details: SMMC-7721, 48 h; in short: as §2
[17] = system: CNE-2; experiment: Induction of apoptosis in human CNE2 cells assessed as early apoptotic cells level at 10 uM incubated for 24 hrs by Annexin V-FITC/PI dual staining based flow cytometry (reference value: 3.56%); assay type: functional; in short: as §1
[18] = system: CNE-2; experiment: Induction of apoptosis in human CNE2 cells assessed as late apoptotic cells level at 10 uM incubated for 24 hrs by Annexin V-FITC/PI dual staining based flow cytometry (reference value: 1.37%); assay type: functional; in short: as §1
[19] = system: SMMC-7721; experiment: Induction of cell cycle arrest in human SMMC7721 cells assessed as accumulation at subG1 phase at 30 uM incubated for 24 hrs by propidium iodide staining based flow cytometry (reference value: 0.33%); assay type: functional
[20] = system: CNE-2; experiment: Induction of cell cycle arrest in human CNE2 cells assessed as accumulation at subG1 phase at 30 uM incubated for 24 hrs by propidium iodide staining based flow cytometry (reference value: 0.55%); assay type: functional
[21] = system: SMMC-7721; experiment: Induction of apoptosis in human SMMC7721 cells assessed as early apoptotic cells level at 30 uM incubated for 24 hrs by Annexin V-FITC/PI dual staining based flow cytometry (reference value: 1.36%); assay type: functional; in short: as §1
[22] = system: CNE-2; experiment: Induction of apoptosis in human CNE2 cells assessed as early apoptotic cells level at 30 uM incubated for 24 hrs by Annexin V-FITC/PI dual staining based flow cytometry (reference value: 3.56%); assay type: functional; in short: as §1
[23] = system: CNE-2; experiment: Induction of cell cycle arrest in human CNE2 cells assessed as accumulation at G2/M phase incubated for 24 hrs by propidium iodide staining based flow cytometry; assay type: functional
[24] = system: CNE-2; experiment: Induction of cell cycle arrest in human CNE2 cells assessed as accumulation at S phase at 5 uM incubated for 24 hrs by propidium iodide staining based flow cytometry (reference value: 10.3%); assay type: functional
[25] = system: SMMC-7721; experiment: Induction of cell cycle arrest in human SMMC7721 cells assessed as accumulation at subG1 phase at 5 uM incubated for 24 hrs by propidium iodide staining based flow cytometry (reference value: 0.33%); assay type: functional

Structure (SMILES): COc1cc(Cn2cccc2/C=C2\CC[C@@H]3[C@H]4CCCN5CCC[C@@H](CN3C2=O)[C@@H]45)cc(OC)c1
- Activity [1]: 55.2%
- Activity [2]: 4.06%
- Activity [3]: 8.92%
- Activity [4]: 78.1%
- Activity [5]: 3.93%
- Activity [6]: 4.8%
- Activity [7]: 6.61%
- IC50 [8]: 8.05 µM
- Activity [9]: 89.4%
- Activity [10]: Dose-dependent effect
- Activity [11]: 16%
- Activity [12]: Dose-dependent effect
- Activity [13]: 6.5%
- Activity [14]: 24.1%
- Activity [15]: Dose-dependent effect
- IC50 [16]: 4.65 µM
- Activity [17]: 25.1%
- Activity [18]: 8.94%
- Activity [19]: 3.08%
- Activity [20]: 4.2%
- Activity [21]: 33.1%
- Activity [22]: 34.6%
- Activity [23]: Dose-dependent effect
- Activity [24]: 11%
- Activity [25]: 4.95%
